ChEMBL document CHEMBL4130539, “Novel ureidopropanamide based N-formyl peptide receptor 2 (FPR2) agonists with potential application for central nervous system disorders characterized by neuroinflammation” (Eur J Med Chem, 2017)
Active and inactive are the calls of the source. The calls are words filed in the database; no cut-off is given here.

Legend:
[1] = target: T1, fMet-Leu-Phe receptor (Homo sapiens, UniProt P21462); test: Agonist activity at human FPR1 expressed in human HL60 cells assessed as induction of calcium mobilization; assay type: functional, cell-based
T1 sequence (P21462 whole entry): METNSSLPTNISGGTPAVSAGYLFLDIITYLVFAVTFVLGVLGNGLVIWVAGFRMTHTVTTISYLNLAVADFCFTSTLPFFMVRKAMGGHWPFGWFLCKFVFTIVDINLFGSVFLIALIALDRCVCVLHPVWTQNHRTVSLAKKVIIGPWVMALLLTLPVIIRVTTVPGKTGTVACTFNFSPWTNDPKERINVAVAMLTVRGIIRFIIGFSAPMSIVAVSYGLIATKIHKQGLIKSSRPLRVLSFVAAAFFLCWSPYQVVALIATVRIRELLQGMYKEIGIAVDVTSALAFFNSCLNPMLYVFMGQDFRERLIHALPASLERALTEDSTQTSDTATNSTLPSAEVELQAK

[2] = Metabolic stability in rat liver microsomes assessed as parent compound remaining at 10 uM preincubated for 10 mins followed by NADPH addition measured after 30 mins by liquid chromatographic method; assay type: ADME, microsome; conditions: 0.5 h
[3] = target: T2, N-formyl peptide receptor 2 (Homo sapiens, UniProt P25090); test: Agonist activity at human FPR2 expressed in human HL60 cells assessed as induction of calcium mobilization; assay type: functional, cell-based
T2 sequence (P25090 whole entry): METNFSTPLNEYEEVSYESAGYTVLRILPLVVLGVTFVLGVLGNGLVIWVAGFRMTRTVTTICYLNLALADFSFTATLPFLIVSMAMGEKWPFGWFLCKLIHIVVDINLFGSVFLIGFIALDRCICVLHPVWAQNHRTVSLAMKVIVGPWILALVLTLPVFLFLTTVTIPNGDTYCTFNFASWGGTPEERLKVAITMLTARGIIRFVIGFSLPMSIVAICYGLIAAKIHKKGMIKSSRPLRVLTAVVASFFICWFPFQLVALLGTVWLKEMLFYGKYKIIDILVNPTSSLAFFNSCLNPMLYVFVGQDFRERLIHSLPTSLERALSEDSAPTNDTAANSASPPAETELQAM

[4] = target: T3, N-formyl peptide receptor 2 (Homo sapiens) (UniProt P25090); test: Agonist activity at human FPR2 expressed in human HL60 cells assessed as induction of calcium mobilization relative to control; assay type: functional, cell-based
T3 sequence (whole entry): T2 sequence (P25090 whole entry)

[5] = target: T2, N-formyl peptide receptor 2; test: Agonist activity at human FPR2 expressed in human HL60 cells assessed as induction of calcium mobilization measured every 5 secs for 240 secs by Fluo-4-AM dye based fluorometric method; assay type: functional, cell-based; conditions: read-out: EC50
[6] = target: T3, N-formyl peptide receptor 2 (Homo sapiens); test: Agonist activity at human FPR2 expressed in human HL60 cells assessed as induction of calcium mobilization measured every 5 secs for 240 secs by Fluo-4-AM dye based fluorometric method relative to WKYMVM; assay type: functional, cell-based
[7] = target: T1, fMet-Leu-Phe receptor; test: Agonist activity at human FPR1 expressed in human HL60 cells assessed as induction of calcium mobilization measured every 5 secs for 240 secs by Fluo-4-AM dye based fluorometric method; assay type: functional, cell-based; conditions: read-out: EC50
[8] = target: T4, fMet-Leu-Phe receptor (Homo sapiens) (UniProt P21462); test: Agonist activity at human FPR1 expressed in human HL60 cells assessed as induction of calcium mobilization measured every 5 secs for 240 secs by Fluo-4-AM dye based fluorometric method relative to fMLF; assay type: functional, cell-based
T4 sequence (whole entry): T1 sequence (P21462 whole entry)

[9] = target: T2, N-formyl peptide receptor 2; test: Agonist activity at FPR2 in human neutrophils assessed as induction of calcium mobilization measured every 5 secs for 240 secs by Fluo-4-AM dye based fluorometric method; assay type: functional; conditions: read-out: EC50
[10] = Half life in rat liver microsomes at 10 uM preincubated for 10 mins followed by NADPH addition by liquid chromatographic method; assay type: ADME, microsome
[11] = Intrinsic clearance in rat liver microsomes at 10 uM preincubated for 10 mins followed by NADPH addition by liquid chromatographic method; assay type: ADME, microsome
[12] = system: Microglia; test: Cytotoxicity against Sprague-Dawley rat primary microglia cells assessed as cell death at 0.5 to 10 uM after 24 hrs by LDH assay; assay type: cell-based
[13] = system: Microglia; test: Cytotoxicity against Sprague-Dawley rat primary microglia cells assessed as reduction in cell viability at 0.5 to 10 uM after 24 hrs by MTT assay; assay type: cell-based
[14] = system: Microglia; test: Cytotoxicity against Sprague-Dawley rat primary microglia cells assessed as cell death at 50 uM after 24 hrs by LDH assay; assay type: cell-based
[15] = system: Microglia; test: Cytotoxicity against Sprague-Dawley rat primary microglia cells assessed as reduction in cell viability at 50 uM after 24 hrs by MTT assay; assay type: cell-based
[16] = system: Microglia; test: Cytoprotection against LPS-induced cell death in Sprague-Dawley rat primary microglia cells at 1 to 5 uM pretreated for 1 hr followed by LPS stimulation for 24 hrs by LDH assay; assay type: functional, cell-based
[17] = system: Microglia; test: Cytoprotection against LPS-induced cell death in Sprague-Dawley rat primary microglia cells at 0.5 to 50 uM pretreated for 1 hr followed by LPS stimulation for 24 hrs by MTT assay; assay type: functional, cell-based
[18] = system: Microglia; test: Proinflammatory activity in Sprague-Dawley rat primary microglia cells assessed as induction of NO level up to 10 uM after 24 hrs by Griess reagent based assay; assay type: cell-based
Procedure, shortened: (§1)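 Rat primary cortical microglia (Sprague-Dawley pups, 1–2 days old, >95% Iba-1/CD11b-positive) given agonist without LPS for 24 h; WRW4 added 30 min before agonist where indicated. Supernatant NO measured with Griess reagent (540 nm, 10 min room temperature); TNF-α and IL-1β by ELISA. Values normalized to vehicle-treated cells (100%).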

[19] = system: Microglia; test: Proinflammatory activity in Sprague-Dawley rat primary microglia cells assessed as induction of NO level up to 10 uM after 24 hrs in presence of FPR2 antagonist WRW4 by Griess reagent based assay; assay type: cell-based; procedure, shortened: as §1
[20] = system: Microglia; test: Anti-inflammatory activity in Sprague-Dawley rat primary microglia cells assessed as inhibition of LPS-induced NO level at 5 to 10 uM pretreated for 1 hr followed by LPS stimulation for 24 hrs by Griess reagent based assay; assay type: functional, cell-based
Procedure, shortened: (§2)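 Primary microglia from cortices of 1–2-day-old Sprague-Dawley rats, shaken off mixed cultures at day 9 in vitro, >95% Iba-1/CD11b-positive, used 2 days after plating. Agonist added 1 h before LPS (E. coli 0111:B4, 100 ng/ml) for 24 h; WRW4 given 30 min before agonist where stated. Medium NO by Griess reaction (540 nm); TNF-α and IL-1β by ELISA. Data as % of vehicle-treated control.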

[21] = system: Microglia; test: Anti-inflammatory activity in Sprague-Dawley rat primary microglia cells assessed as inhibition of LPS-induced NO level up to 10 uM pretreated for 1 hr followed by LPS stimulation for 24 hrs in presence of FPR2 antagonist WRW4 by Griess reagent based assay; assay type: functional, cell-based; procedure, shortened: as §2
[22] = system: Microglia; test: Proinflammatory activity in Sprague-Dawley rat primary microglia cells assessed as induction of IL-1beta level up to 10 uM after 24 hrs by ELISA; assay type: cell-based; procedure, shortened: as §1
[23] = system: Microglia; test: Proinflammatory activity in Sprague-Dawley rat primary microglia cells assessed as induction of TNFalpha level up to 10 uM after 24 hrs by ELISA; assay type: cell-based; procedure, shortened: as §1
[24] = system: Microglia; test: Proinflammatory activity in Sprague-Dawley rat primary microglia cells assessed as induction of IL-1beta level up to 10 uM after 24 hrs in presence of FPR2 antagonist WRW4 by ELISA; assay type: cell-based; procedure, shortened: as §1
[25] = system: Microglia; test: Proinflammatory activity in Sprague-Dawley rat primary microglia cells assessed as induction of TNFalpha level up to 10 uM after 24 hrs in presence of FPR2 antagonist WRW4 by ELISA; assay type: cell-based; procedure, shortened: as §1
[26] = system: Microglia; test: Anti-inflammatory activity in Sprague-Dawley rat primary microglia cells assessed as inhibition of LPS-induced IL-1beta level up to 10 uM pretreated for 1 hr followed by LPS stimulation for 24 hrs by ELISA; assay type: functional, cell-based; procedure, shortened: as §2
[27] = system: Microglia; test: Anti-inflammatory activity in Sprague-Dawley rat primary microglia cells assessed as inhibition of LPS-induced TNFalpha level up to 10 uM pretreated for 1 hr followed by LPS stimulation for 24 hrs by ELISA; assay type: functional, cell-based; procedure, shortened: as §2
[28] = system: Microglia; test: Anti-inflammatory activity in Sprague-Dawley rat primary microglia cells assessed as inhibition of LPS-induced IL-1beta level up to 10 uM pretreated for 1 hr followed by LPS stimulation for 24 hrs in presence of FPR2 antagonist WRW4 by ELISA; assay type: functional, cell-based; procedure, shortened: as §2
[29] = system: Microglia; test: Anti-inflammatory activity in Sprague-Dawley rat primary microglia cells assessed as inhibition of LPS-induced TNFalpha level up to 10 uM pretreated for 1 hr followed by LPS stimulation for 24 hrs in presence of FPR2 antagonist WRW4 by ELISA; assay type: functional, cell-based; procedure, shortened: as §2
[30] = Efflux ratio of apparent permeability in hCMEC/D3 cells at 5 to 10 uM after 2 hrs by UV-spectroscopic method; assay type: ADME, cell-based; conditions: human, hcmec/d3, 2 h
[31] = target: T3, N-formyl peptide receptor 2 (Homo sapiens); test: Agonist activity at FPR2 in human neutrophils assessed as induction of calcium mobilization measured every 5 secs for 240 secs by Fluo-4-AM dye based fluorometric method relative to fMLF
[32] = system: Microglia; test: Anti-inflammatory activity in Sprague-Dawley rat primary microglia cells assessed as inhibition of LPS-induced NO level up to 10 uM pretreated for 1 hr followed by LPS stimulation for 24 hrs by Griess reagent based assay; assay type: functional, cell-based; procedure, shortened: as §2
[33] = system: Microglia; test: Anti-inflammatory activity in Sprague-Dawley rat primary microglia cells assessed as inhibition of LPS-induced IL-1beta level at 0.05 to 0.1 uM pretreated for 1 hr followed by LPS stimulation for 24 hrs by ELISA; assay type: functional, cell-based; procedure, shortened: as §2
[34] = system: Microglia; test: Anti-inflammatory activity in Sprague-Dawley rat primary microglia cells assessed as inhibition of LPS-induced TNFalpha level at 0.05 to 0.1 uM pretreated for 1 hr followed by LPS stimulation for 24 hrs by ELISA; assay type: functional, cell-based; procedure, shortened: as §2

SMILES	Stability [2] [%]	EC50 [5] [µM]	Efficacy [6] [%]	EC50 [7] [µM]	Efficacy [8] [%]	EC50 [9] [µM]	t1/2 [10] [h]	Microsomal intrinsic clearance (CLint) [11] [µL/min/mg]	Activity [12]	Activity [13]	Activity [14]	Activity [16]	Activity [17]	Activity [18]	Activity [19]	Activity [22]	Activity [23]	Activity [24]	Activity [25]	inhibition [26]	also measured
COc1ccc(NC(=O)N[C@@H](Cc2c[nH]c3ccccc23)C(=O)NCC2(c3ccc(OC)cn3)CCCCC2)cc1	4																				EC50 [1]: 0.26 µM
O=C(Nc1ccc([N+](=O)[O-])cc1)N[C@@H](Cc1c[nH]c2ccccc12)C(=O)NCC1(c2ccccc2)CC1	11																				EC50 [3]: 7.6 µM; Efficacy [4]: 60%
N#Cc1ccc(C[C@H](NC(=O)Nc2ccc([N+](=O)[O-])cc2)C(=O)NCC2(c3ccccc3)CC2)cc1	56	0.63	100	2.8	75	2.5	2	5.78	Non-Toxic	Non-Toxic	Toxic	Active	inactive	Non-Toxic	Non-Toxic	Non-Toxic	Non-Toxic	Non-Toxic	Non-Toxic	Active	Activity [15]: Toxic; inhibition [20]: Active; inhibition [21]: Active; inhibition [27]: Active; inhibition [28]: Active; inhibition [29]: Active; Ratio [30]: 5.06; Efficacy [31]: 115%
N#Cc1ccc(C[C@H](NC(=O)Nc2ccc(F)cc2)C(=O)NCC2(c3ccc(F)c(Cl)c3)CC2)cc1	33	3.9	80	5.2	55	0.19	0.8	14.4	Non-Toxic	Non-Toxic	Toxic	Active	inactive	Non-Toxic	Non-Toxic	Non-Toxic	Non-Toxic	Non-Toxic	Non-Toxic	Active	Activity [15]: Toxic; inhibition [32]: inactive; inhibition [27]: Active; inhibition [28]: inactive; inhibition [29]: inactive; inhibition [33]: inactive; inhibition [34]: inactive; Ratio [30]: 2.6; Efficacy [31]: 130%
O=C(Nc1ccc([N+](=O)[O-])cc1)N[C@H](Cc1cccnc1)C(=O)NCC1(c2ccccc2)CC1	45	2.9	60	1.5	145	0.12	1.65	7	Non-Toxic	Non-Toxic	Toxic	Active	inactive	Non-Toxic	Non-Toxic	Non-Toxic	Non-Toxic	Non-Toxic	Non-Toxic	Active	inhibition [32]: inactive; inhibition [27]: Active; inhibition [28]: inactive; Ratio [30]: 3.7; Efficacy [31]: 90%
